Experimental data from different studies.
Each line is one published result; the experiments were not run side by side.
Target: Vascular endothelial growth factor receptor 2 (KDR, Homo sapiens, UniProt P35968)

COc1ccc(C=NNC(=O)c2sc(Nc3ccccc3)c(C(=O)Nc3ccc(OC)cc3)c2NC(C)=O)cc1 has a remaining activity of 35.1% (enzyme activity, inhibitor; 100 µM).
With Oc1cccc(-c2nc(N3CCOCC3)c3oc4ncccc4c3n2)c1 the remaining signal was 85.9% (cell-free assay; 0.5 µM).
CSc1nc(C)c(-c2ccnc(Nc3ccc(N4CCOCC4)cc3)c2)[nH]1 has an inhibition of 95.1% (enzyme activity, inhibitor; 10 µM).
For N#Cc1ccc(Nc2ccc3[nH]c(=O)[nH]c3c2)c(Cl)c1, the remaining binding was 99% (cell-free assay, competition with immobilised ligand; 1 µM).
CCCS(=O)(=O)Nc1ccc(F)c(C(=O)c2c[nH]c3ncc(-c4ccc(Cl)cc4)cc23)c1F has an inhibition of less than 20% (enzyme activity, inhibitor; 1 µM).
For O=C1Cc2c([nH]c3ccc(Br)cc23)-c2ccccc2N1, the remaining signal was 98.1% (cell-free assay; 0.5 µM).
COc1ccc(NC(=O)c2c(Nc3ccccc3)sc(C#N)c2NC(=O)CNc2ccc(Cl)cc2)cc1 gave a remaining activity of 61.3% (enzyme activity, inhibitor; 0.1 µM).
For COc1cc(-c2cn(C3CCc4ccccc4N(CC(F)(F)F)C3=O)nn2)ccc1-n1ccc(C)n1 (stereo not shown), the remaining binding was 79% (cell-free assay, competition with immobilised ligand; 1 µM).
The remaining signal of N#CCCc1ccc2c(c1)-c1[nH]c3ccc([N+](=O)[O-])cc3c1CC(=O)N2 is reported as 75.5% (cell-free assay; 0.5 µM).
For COc1cc2ncnc(Nc3ccc(Oc4ccccc4)cc3C)c2cc1OC, the inhibition was 14% (enzyme activity, inhibitor; 1 µM).
With COc1cc2nccc(Oc3ccc(NC(=O)c4c5n(n(-c6ccc(F)cc6)c4=O)CCCC5)cc3)c2cc1OC the inhibition was 22% (enzyme activity, inhibitor; 0.1 µM).
The remaining binding of FC(F)(F)c1ccc2c(c1)nc(-c1cccnc1)n2C1CC1 is reported as 100% (cell-free assay, competition with immobilised ligand; 1 µM).
For CC(C)c1ccc(NC(=O)c2cccs2)c(-c2nc3ccccc3[nH]c2=O)c1, the activity vs control was 25% (enzyme activity, inhibitor; 1 µM).
For Cc1[nH]c(/C=C2\C(=O)Nc3ccc(F)cc32)c(C)c1C(=O)N[C@H]1CCN(C(=O)N(C)C)C1, the remaining activity was 9% (enzyme activity, inhibitor; 1 µM).
For O=C1NC(=O)c2cc(Nc3ccc(F)cc3)c(Nc3ccc(F)cc3)cc21, the remaining signal was 97.9% (cell-free assay; 0.5 µM).
Nc1ncnc2occ(-c3ccc(NC(=O)Nc4cc(C(F)(F)F)ccc4F)cc3)c12 gave a remaining signal of 0% (cell-free assay; 20 µM).
O=C(CSc1nc2nccnc2c(=O)n1CCc1ccccc1)Nc1nccs1 gave an inhibition of 10% (enzyme activity, inhibitor; 10 µM).
The remaining activity of COc1ccc(NC(=O)c2c(Nc3ccccc3)sc(C(=O)NN=Cc3cc(OC)c(OC)c(OC)c3)c2NC(C)=O)cc1 is reported as 71.1% (enzyme activity, inhibitor; 10 µM).
CN(C)C1CCN(CC#Cc2nn(C3CCCC3)c3nc(NCc4ccccc4)ncc23)C1 (stereo not shown) gave an inhibition of 14% (enzyme activity, inhibitor, FRET; 1 µM).
The remaining binding of C[C@H](c1cccc(C#N)c1)n1cc(Cl)cc(C(N)=O)c1=N is reported as 88% (cell-free assay, competition with immobilised ligand; 1 µM).
For COc1ccc(-c2cnc3c(-c4ccsc4)cnn3c2)cc1, the remaining signal was 79.8% (cell-free assay; 0.5 µM).
Cc1ccc(NC(=O)c2ccc(C)c(C(F)(F)F)c2)cc1C#Cc1nn(C2CCC(O)CC2)c2ncnc(N)c12 (stereo not shown) has a remaining signal of 2% (cell-free assay; 10 µM).
COc1ccc(NC(=O)c2c(Nc3ccccc3)sc(C(=O)NN=Cc3ccc(OC)c(O)c3)c2NC(C)=O)cc1 gave a remaining activity of 46.1% (enzyme activity, inhibitor; 10 µM).
For CCS(=O)(=O)c1cc2cc(C[C@@](O)(CC(C)(C)c3ccc(F)cc3C(N)=O)C(F)(F)F)[nH]c2cn1, the remaining binding was 92% (cell-free assay, competition with immobilised ligand; 1 µM).
The remaining activity of COc1ccc(NC(=O)c2c(Nc3ccccc3)sc(C#N)c2NC(=O)CNc2ccc(Br)cc2)cc1 is reported as 35.4% (enzyme activity, inhibitor; 10 µM).
The remaining binding of COc1ccc2cc(OCC3(C(=O)O)CN(C(=O)c4ccc(F)cc4)C3)ccc2c1 is reported as 100% (cell-free assay, competition with immobilised ligand; 1 µM).
For COc1ccc(NC(=O)c2c(Nc3ccccc3)sc(C#N)c2NC(=O)CNc2ccc([N+](=O)[O-])cc2)cc1, the remaining activity was 98% (enzyme activity, inhibitor; 10 nM).
For Cc1c[nH]c2nccc(Oc3c(F)cc(Nc4cc(Cl)nc(N)n4)cc3F)c12, the remaining binding was 81% (cell-free assay, competition with immobilised ligand; 0.1 µM).
With c1nc2c(Nc3ccc4c(c3)OCCO4)nc(Nc3ccc4c(c3)OCCO4)nc2[nH]1 the activity vs control was 11% (enzyme activity, inhibitor; 10 µM).
The remaining binding of CS(=O)(=O)NCC[C@H](NC(=O)c1cncc2c1cnn2-c1ccc(F)cc1)c1ccnc(S(C)(=O)=O)c1 is reported as 100% (cell-free assay, competition with immobilised ligand; 1 µM).
For COc1ccc(NC(=O)c2c(Nc3ccccc3)sc(C(=O)NN=Cc3ccc(Cl)cc3)c2NC(C)=O)cc1, the remaining activity was 96.1% (enzyme activity, inhibitor; 10 nM).
